High-throughput results from PubChem BioAssay.
Rows were chosen to be rich in hits. Some 1.8% of all compounds tested hit in one or more screens of this group.
697 NFkB inh: lowers PMA/ionomycin-induced NF-kB signal in 697 B cells; 697 B-cell NF-kB luciferase reporter, 16 h; inhibition, % at 4 µM; 0.33% of 330,000 active; in the data active = inhibition above about 35%
Jurkat NFkB inh: inhibitors of the PMA/ionomycin-induced NF-kB reporter in Jurkat cells. 0.53% of 330,000 active. inhibition, % at 4 µM. AID 435003. PMA/ionomycin-induced NF-kB luciferase reporter, luminescence; in the data active = inhibition above about 50%
NR2E3 ag-1: agonists of human NR2E3 nuclear receptor; CHO-S Gal4-NCOR/VP16-NR2E3 two-hybrid, luciferase; Q9Y5X4; 0.35% of 360,000 active; inhibition of corepressor binding, % at 3.98 µM;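 active = inhibition above the mean of all tested compounds plus 3 SD, cut at about 70% in these data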;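 note: 0% = DMSO with NR2E3 transfected cells and 100% = cells lacking NR2E3 construct; higher means lower luciferase signal from less NR2E3 corepressor binding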
Target sequence (Q9Y5X4 whole entry, looked up, the tested form may be a part): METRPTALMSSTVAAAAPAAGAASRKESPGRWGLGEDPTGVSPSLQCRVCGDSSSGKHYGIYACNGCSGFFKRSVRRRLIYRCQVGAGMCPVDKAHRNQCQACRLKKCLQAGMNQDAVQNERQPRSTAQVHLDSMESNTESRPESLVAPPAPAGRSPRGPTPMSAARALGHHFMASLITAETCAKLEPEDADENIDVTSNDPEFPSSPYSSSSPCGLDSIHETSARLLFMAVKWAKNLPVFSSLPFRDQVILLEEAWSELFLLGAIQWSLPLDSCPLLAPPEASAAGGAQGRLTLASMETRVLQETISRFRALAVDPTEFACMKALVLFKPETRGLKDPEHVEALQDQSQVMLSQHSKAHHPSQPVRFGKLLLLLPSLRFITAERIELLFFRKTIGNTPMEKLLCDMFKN
Gli-Sufu block: Gli-Sufu pathway antagonism | inhibition, % at 5 µM | 0.74% of 340,000 active | Sufu-KO-LIGHT fibroblasts, Gli luciferase reporter luminescence;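 active = inhibition above about 55%, limit read from the data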;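 note: 0% = DMSO-treated cells and 100% = wells with medium but no cells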
GalR3 antagonist: blocks the human galanin receptor 3; O60755; HEK293 GalR3-CNG cAMP membrane potential fluorescence; galR3 body fused to GalR1 C-terminus; inhibition, % at 3 µM; 0.44% of 360,000 active;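 active = inhibition above the screen-wide average plus 3 SD, cut at about 13% in these data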;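 note: forskolin and galanin both at EC90 stimulate the cells; cAMP rise reported by CNG channel membrane potential dye signal; 0% = forskolin plus galanin with DMSO and 100% = forskolin alone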
Target sequence (O60755 1-299 limits assumed): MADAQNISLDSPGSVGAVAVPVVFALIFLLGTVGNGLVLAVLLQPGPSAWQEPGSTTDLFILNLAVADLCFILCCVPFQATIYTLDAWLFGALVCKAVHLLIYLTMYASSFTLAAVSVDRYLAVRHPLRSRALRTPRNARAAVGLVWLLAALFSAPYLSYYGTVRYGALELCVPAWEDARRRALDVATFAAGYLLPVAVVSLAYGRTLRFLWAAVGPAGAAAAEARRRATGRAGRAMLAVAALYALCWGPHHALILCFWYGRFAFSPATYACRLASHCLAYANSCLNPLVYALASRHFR
NR2E3 ag-2: agonists of human nuclear receptor NR2E3. Q9Y5X4. 0.12% of 320,000 active. inhibition of corepressor binding, % at 4.78 µM. GST-NR2E3/biotin-RetCOR TR-FRET, 1536-well. AID 2300;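 active = percent inhibition above the cutoff of mean plus 3 SD of all tested compounds, set per screening campaign, cut at about 20% in these data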;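 note: 0% = DMSO wells and 100% = biotin wells as full block of FRET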
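Material: NR2E3–RetCOR corepressor complex / Incubation: Compound–protein incubation for 5 h at 4 °C / Dosing: compound at 4.8 µM, single dose / Detection: time-resolved FRET / Benchmarks: high control biotin, low control 0.6% DMSO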
Gli antag conf: Gli-SUFU antagonism confirmation, single concentration; shares compounds with Gli-Sufu block; Sufu-KO-LIGHT cells, Gli luciferase reporter, luminescence; inhibition, % at 5 µM; 40% of 2,500 active; AID 602428;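 active = mean inhibition at 5 µM reaching about 45%, limit read from the data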;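 note: plate controls were DMSO-treated cells for no effect and wells lacking cells for full effect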
Gli cytotox: cytotoxicity counter-screen for Gli-SUFU antagonists; shares compounds with Gli-Sufu block; Sufu-KO-LIGHT cells cytotoxicity, ATP luminescence; cytotoxicity, % at 5 µM; 32% of 2,500 active;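 active = mean cytotoxicity at 5 µM above about 25%, limit read from the data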;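 note: cells exposed to compound overnight for roughly 16 to 18 hours; plate controls were DMSO wells with cells for no effect and medium without cells for full effect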
Wnt3a counter: inhibits Wnt3a reporter, counter-screen for Gli-SUFU antagonists; shares compounds with Gli-Sufu block; Wnt-LIGHT cells, Wnt3a-driven luciferase reporter, luminescence; inhibition, % at 6.25 µM; 20% of 2,500 active;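 active = mean inhibition above about 25%, limit read from the data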
* marks the source's active call; other numbers are inactive results; · = not tested or not shown.

SMILES | 697 NFkB inh | Jurkat NFkB inh | NR2E3 ag-1 | Gli-Sufu block | GalR3 antagonist | NR2E3 ag-2 | Gli antag conf | Gli cytotox | Wnt3a counter
O=C(COC(=O)CSc1ccc(F)cc1)NCC1CCCCC1 | -4 | -19 | -7 | 95* | 5 | 0 | 30 | 16 | -6
COCc1cc(=O)n2[nH]cc(-c3ccccc3)c2n1 | -24 | -17 | -28 | -7 | -2 | 1 | · | · | ·
O=Cc1cn(CC(=O)N2CCc3ccccc32)c2ccccc12 | -6 | 5 | 11 | 5 | -3 | 3 | · | · | ·
CC(=O)Nc1ccc(CNc2ncnc3ccc(-c4c(C)noc4C)cc23)cc1 | -79 | -21 | -30 | 73* | -3 | -4 | 78* | 31* | -22
O=C(CSc1cccc[n+]1[O-])N1CCCCCC1 | 1 | 6 | -7 | 7 | 1 | -1 | · | · | ·
CCOC(=O)CN1C(=O)N(c2ccc(OC)cc2)[C@H]2CC3c4ccccc4C[C@]3(C)[C@@H](C(=O)N(C)C3CCCCC3)C[C@H]21 (stereo partly drawn) | · | · | · | · | -8 | · | · | · | ·
CSCC(C)N1CCC(CCC(=O)NC2CC2)CC1 (stereo not drawn) | 10 | 7 | -1 | 5 | -4 | 0 | · | · | ·
CCCN(CCC)C(=O)c1cc2c(=O)[nH]c3ccc(C)cc3c2s1 | 23 | 4 | -36 | 14 | -1 | 3 | · | · | ·
COc1cccc(/C=N\NC(=O)c2ccc(Cn3cc(Br)c([N+](=O)[O-])n3)o2)c1O | -108 | 5 | -5 | 56* | -6 | 3 | 50* | 13 | 47*
Cc1cc(C)c[n+](C(C)C(=O)c2ccc(-c3ccccc3)cc2)c1 (stereo not drawn) | 27 | 34 | -30 | 80* | -1 | 0 | 79* | 24 | 0
Cc1cc(Nc2cc(F)c(F)c(F)c2)cc(=O)n1-c1cc(F)c(F)c(F)c1 | · | · | · | · | -7 | · | · | · | ·
CCc1ccc(-c2cc(C)no2)cc1S(=O)(=O)NCCN1CCC(C)CC1 | 2 | 3 | 5 | -7 | 3 | -1 | · | · | ·
CN(C)CCCN1CC(=O)N2CCc3ccc(Br)cc3C2CC1=O (stereo not drawn) | · | · | · | · | -7 | · | · | · | ·
O=C1c2ccccc2S(=O)(=O)N1Cc1nnc(-c2ccccc2Br)o1 | · | · | -28 | 25 | -1 | · | · | · | ·
COC(=O)C1=C(C)N(Cc2ccccc2C(F)(F)F)C(=NCc2ccccc2)NC1CCc1ccccc1 (stereo not drawn) | · | · | · | · | -3 | · | · | · | ·
C=CCNC(=O)c1ccc(CN2CCC(Cc3ccccc3)CC2)cc1 | -3 | 19 | 21 | 56* | -10 | 1 | 16 | 18 | -6
COc1ccc(NC(=O)OC[C@@H]2CSCCS(=O)(=O)N2)cc1 | · | · | · | · | -5 | · | · | · | ·
OCC[C@@H]1C[C@H](O)[C@@H](O)[C@@]2(OCCc3cc(C(F)(F)F)ccc32)O1 | · | · | · | · | -7 | · | · | · | ·
Cc1cc(C(=O)N/N=C/c2cccc([N+](=O)[O-])c2)c(C)n1-c1ccccc1 | -73 | -51 | -67 | -76 | 6 | 3 | · | · | ·
CCCC(=O)Nc1c(C(=O)OCC)[nH]c2ccccc12 | -8 | -16 | 1 | 75* | 4 | 1 | 15 | 17 | -49
CCC(C)N(C(=O)CSc1nc(C)c(C)c(C)c1C#N)C1CCS(=O)(=O)C1 (stereo not drawn) | 7 | -5 | -9 | 54 | -5 | 3 | 11 | 7 | -23
COCCn1c(C)cc(C(=O)COC(=O)c2cccnc2SC)c1C | -99 | -87 | -87 | -53 | -4 | · | · | · | ·
Cn1c(Cc2csc(N)n2)nnc1SCC(=O)NCc1ccccc1 | -3 | -12 | 0 | 95* | -1 | 1 | 4 | 2 | -17
O=C(N/N=C/c1c[nH]c2ccccc12)c1[nH]c2ccc(Br)cc2c1-c1ccccc1 | · | · | 24 | 48 | -1 | · | · | · | ·
O=[N+]([O-])c1ccc2ncnc(N3CCN(Cc4ccc5c(c4)OCO5)CC3)c2c1 | -39 | 41 | -6 | 68* | -8 | 2 | 36 | 26* | -16
SMILES | 697 NFkB inh | Jurkat NFkB inh | NR2E3 ag-1 | Gli-Sufu block | GalR3 antagonist | NR2E3 ag-2 | Gli antag conf | Gli cytotox | Wnt3a counter
CC(Sc1nc2ccccc2c(=O)n1C)C(=O)NC1CCCCC1C (stereo not drawn) | -40 | 12 | 26 | 59* | · | 0 | 55* | 21 | 7
COc1ccc(C2=Nn3c(nnc3-c3ccccn3)SC2)cc1OC | -10 | 19 | 1 | 3 | -1 | 0 | · | · | ·
COc1ccc(Cc2nnc(NC(=O)c3ccc(OC)c(OC)c3)s2)cc1 | -22 | 18 | 11 | -21 | 1 | 4 | · | · | ·
C[C@H]1COc2cc(N3CCCC3)ccc2S(=O)(=O)N1 | · | · | · | · | -7 | · | · | · | ·
C/C(=N\NC(=O)c1ccccc1[N+](=O)[O-])c1c(O)cc(C)oc1=O | -19 | 30 | 15 | -1 | -1 | -7 | · | · | ·
Cc1nn(CC(=O)NC(C)CCc2ccccc2)c(=O)c2nn(-c3ccccc3)c(C)c12 (stereo not drawn) | -15 | 3 | 13 | 52 | 0 | -1 | 16 | -3 | -16
CCOc1cc2c(cc1OC)C(NC(=O)C(F)(F)F)CC2=O (stereo not drawn) | 9 | 11 | -6 | -5 | -5 | 2 | · | · | ·
O=C(c1ccccc1Cl)N1CCC(N2CCC(C(=O)N3CCCC3)CC2)CC1 | -43 | -6 | 0 | 92* | -7 | -2 | 9 | 13 | -21
Cc1ccccc1-n1nnnc1Sc1nnnn1-c1ccccc1 | -74 | 30 | 16 | 12 | -5 | 2 | · | · | ·
Cc1ccc2sc(NNC(=O)C3=COCCO3)nc2c1C | 7 | -4 | -30 | -9 | 3 | 2 | · | · | ·
CCN(CC)S(=O)(=O)c1ccc(NC(=S)Nc2ccc(F)cc2)cc1 | -5 | 8 | -13 | 4 | -11 | -1 | · | · | ·
CN(/N=C\c1ccc(O)c(O)c1)c1nc(-c2ccccc2)cc(-c2ccccc2)n1 | -30 | -20 | 6 | 90* | -5 | -1 | 82* | 26* | 89*
O=C1NCCN1Cc1ccc(Cl)cc1 | 16 | -1 | -6 | 54 | -3 | 2 | 21 | 1 | 3
Cc1cc(N2CCN(C(=O)OC(C)(C)C)C[C@@H]2C)ccc1N1C[C@@H](C)O[C@@H](C)C1 | · | · | · | · | -8 | · | · | · | ·
CC(=O)c1c(C)[nH]c(C(=O)OCC(=O)NCc2ccc(Cl)cc2)c1C | -14 | 12 | 7 | 4 | -8 | 1 | · | · | ·
CCn1cc(CN2CCC(n3nccc3NC(=O)c3cccc(F)c3)CC2)cn1 | 1 | 3 | -8 | 7 | -3 | 2 | · | · | ·
COCC(=O)NNS(=O)(=O)c1ccccc1[N+](=O)[O-] | 6 | -8 | 8 | 1 | -2 | -2 | · | · | ·
